ChEMBL document CHEMBL3098111, “Discovery of 2,5-diarylnicotinamides as selective orexin-2 receptor antagonists (2-SORAs)” (Bioorg Med Chem Lett, 2013)
Active and inactive are the calls of the source. No cut-off for these calls is given here.

Experiments:
[1] = target: Cannabinoid receptor 2 (Homo sapiens) (UniProt P34972); experiment: Inhibition of human CB2 receptor at 10 uM relative to control
[2] = target: Histamine H1 receptor (Homo sapiens) (UniProt P35367); experiment: Inhibition of human histamine H1 receptor at 10 uM relative to control
[3] = test system: Rattus norvegicus; experiment: Antiinsomnic activity in rat EEG model assessed as decrease in light sleep time at 15 mg/kg, po; type: functional, organism-based; set-up: dose 15 mg/kg
Method in brief: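 Rats with EEG telemetry given 15 mg/kg orally during their active period, vehicle 20% Vitamin E TPGS in water. Sleep architecture (active wake, light sleep, delta and REM sleep) scored from EEG.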

[4] = target: Muscarinic acetylcholine receptor M1 (Homo sapiens) (UniProt P11229); experiment: Inhibition of human muscarinic M1 receptor at 10 uM relative to control
[5] = species: Rattus norvegicus; experiment: Inhibition of rat sodium channel site 2 at 10 uM relative to control
[6] = target: Beta-2 adrenergic receptor (Homo sapiens) (UniProt P07550); experiment: Inhibition of human beta2 adrenergic receptor at 10 uM relative to control
[7] = target: T1, Glutamate NMDA receptor (Rattus norvegicus) (UniProt P35439+Q00959+Q00960+Q00961+Q62645+Q8VHN2+Q9R1M7); experiment: Inhibition of rat NMDA receptor agonist binding site at 10 uM relative to control; type: protein-complex assay
[8] = target: Nitric oxide synthase 1 (Rattus norvegicus) (UniProt P29476); experiment: Inhibition of rat nNOS at 10 uM relative to control
[9] = target: T2, GABA-A receptor; alpha-1/beta-3/gamma-2 (Homo sapiens) (UniProt P14867+P18507+P28472); experiment: Inhibition of human GABA alpha1beta3gamma2 receptor muscimol binding site at 10 uM relative to control; type: protein-complex assay
[10] = target: B1 bradykinin receptor (Homo sapiens) (UniProt P46663); experiment: Inhibition of human bradykinin B1 receptor at 10 uM relative to control
[11] = species: Cavia porcellus; experiment: Inhibition of guinea pig adenosine transporter at 10 uM relative to control
[12] = target: Estrogen receptor (Homo sapiens) (UniProt P03372); experiment: Inhibition of human ERalpha receptor at 10 uM relative to control
[13] = target: T3, 5-hydroxytryptamine receptor 1A (Homo sapiens) (UniProt P08908); experiment: Inhibition of human 5-HT1A receptor at 0.1 uM relative to control
T3 sequence (whole entry): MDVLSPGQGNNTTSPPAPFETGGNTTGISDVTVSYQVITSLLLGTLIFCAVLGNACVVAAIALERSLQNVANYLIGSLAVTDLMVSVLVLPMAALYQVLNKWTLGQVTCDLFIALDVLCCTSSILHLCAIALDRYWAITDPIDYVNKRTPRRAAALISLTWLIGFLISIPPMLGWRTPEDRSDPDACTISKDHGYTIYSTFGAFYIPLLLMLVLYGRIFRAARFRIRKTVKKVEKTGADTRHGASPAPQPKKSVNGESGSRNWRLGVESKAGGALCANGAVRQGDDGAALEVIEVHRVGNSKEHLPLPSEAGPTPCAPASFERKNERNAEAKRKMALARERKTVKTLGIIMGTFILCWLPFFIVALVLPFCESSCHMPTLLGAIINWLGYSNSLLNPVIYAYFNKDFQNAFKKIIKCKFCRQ

[14] = target: Kappa-type opioid receptor (Homo sapiens) (UniProt P41145); experiment: Inhibition of human kappa opioid receptor at 10 uM relative to control
[15] = target: T1, Glutamate NMDA receptor (Rattus norvegicus); experiment: Inhibition of rat NMDA receptor phencyclidine binding site at 10 uM relative to control; type: protein-complex assay
[16] = target: Somatostatin receptor type 5 (Homo sapiens) (UniProt P35346); experiment: Inhibition of human SST5 receptor at 10 uM relative to control
[17] = target: T2, GABA-A receptor; alpha-1/beta-3/gamma-2 (Homo sapiens); experiment: Inhibition of human GABA alpha1beta3gamma2 receptor at 10 uM relative to control; type: protein-complex assay
[18] = target: D(4) dopamine receptor (Homo sapiens) (UniProt P21917); experiment: Inhibition of human dopamine D4.4 receptor at 10 uM relative to control
[19] = target: B2 bradykinin receptor (Homo sapiens) (UniProt P30411); experiment: Inhibition of human bradykinin B2 receptor at 10 uM relative to control
[20] = target: Galanin receptor type 2 (Homo sapiens) (UniProt O43603); experiment: Inhibition of human GAL2 receptor at 10 uM relative to control
[21] = target: Neuromedin-K receptor (Homo sapiens) (UniProt P29371); experiment: Inhibition of human NK3 receptor at 10 uM relative to control
[22] = target: D(1B) dopamine receptor (Homo sapiens) (UniProt P21918); experiment: Inhibition of human dopamine D5 receptor at 10 uM relative to control
[23] = target: Prostacyclin receptor (Homo sapiens) (UniProt P43119); experiment: Inhibition of human prostanoid IP receptor at 10 uM relative to control
[24] = target: 5-hydroxytryptamine receptor 4 (Cavia porcellus) (UniProt O70528); experiment: Inhibition of guinea pig 5-HT4 receptor at 10 uM relative to control
[25] = target: Endothelin-1 receptor (Homo sapiens) (UniProt P25101); experiment: Inhibition of human ETA receptor at 10 uM relative to control
[26] = target: T4, Mu-type opioid receptor (Homo sapiens, UniProt P35372); experiment: Inhibition of human mu opioid receptor at 10 nM relative to control
[27] = species: Rattus norvegicus; experiment: Inhibition of rat bombesin receptor at 10 uM relative to control
[28] = target: Thromboxane A2 receptor (Homo sapiens) (UniProt P21731); experiment: Inhibition of human thromboxane A2 receptor at 10 uM relative to control
[29] = target: Substance-K receptor (Homo sapiens) (UniProt P21452); experiment: Inhibition of human NK2 receptor at 10 uM relative to control
[30] = target: T4, Mu-type opioid receptor; experiment: Inhibition of human mu opioid receptor at 1 uM relative to control
[31] = species: Oryctolagus cuniculus; experiment: Inhibition of rabbit monoamine transporter at 1 uM relative to control
[32] = target: cGMP-specific 3',5'-cyclic phosphodiesterase (Homo sapiens) (UniProt O76074); experiment: Inhibition of human PDE5 at 100 uM relative to control
[33] = species: Cavia porcellus; experiment: Inhibition of guinea pig adenosine transporter at 1 uM relative to control
[34] = target: Endothelin receptor type B (Homo sapiens) (UniProt P24530); experiment: Inhibition of human ETB receptor at 10 uM relative to control
[35] = species: Rattus norvegicus; experiment: Inhibition of rat GABAB receptor at 10 uM relative to control
[36] = target: Mitogen-activated protein kinase 3 (Homo sapiens) (UniProt P27361); experiment: Inhibition of human MAPK3 at 100 uM relative to control
[37] = species: Rattus norvegicus; experiment: Inhibition of rat GABA transporter at 10 uM relative to control
[38] = target: Alpha-1D adrenergic receptor (Homo sapiens) (UniProt P25100); experiment: Inhibition of human alpha1D adrenergic receptor at 10 uM relative to control
[39] = target: Vasopressin V1a receptor (Homo sapiens) (UniProt P37288); experiment: Inhibition of human V1A receptor at 10 uM relative to control
[40] = species: Rattus norvegicus; experiment: Inhibition of rat 5-HT1 receptor at 10 uM relative to control

T4 sequence (P35372 whole entry): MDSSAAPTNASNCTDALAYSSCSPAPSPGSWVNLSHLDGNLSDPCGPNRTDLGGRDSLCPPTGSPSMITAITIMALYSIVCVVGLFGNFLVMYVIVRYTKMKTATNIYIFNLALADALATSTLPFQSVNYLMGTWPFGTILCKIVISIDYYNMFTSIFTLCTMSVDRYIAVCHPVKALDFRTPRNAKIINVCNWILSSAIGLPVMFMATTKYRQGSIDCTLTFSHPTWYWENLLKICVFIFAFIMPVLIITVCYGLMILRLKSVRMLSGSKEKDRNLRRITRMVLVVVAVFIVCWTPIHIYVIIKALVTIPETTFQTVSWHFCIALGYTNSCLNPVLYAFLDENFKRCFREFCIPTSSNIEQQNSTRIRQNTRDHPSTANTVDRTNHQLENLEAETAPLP
Sequence of B1 bradykinin receptor (Homo sapiens) (P46663 whole entry): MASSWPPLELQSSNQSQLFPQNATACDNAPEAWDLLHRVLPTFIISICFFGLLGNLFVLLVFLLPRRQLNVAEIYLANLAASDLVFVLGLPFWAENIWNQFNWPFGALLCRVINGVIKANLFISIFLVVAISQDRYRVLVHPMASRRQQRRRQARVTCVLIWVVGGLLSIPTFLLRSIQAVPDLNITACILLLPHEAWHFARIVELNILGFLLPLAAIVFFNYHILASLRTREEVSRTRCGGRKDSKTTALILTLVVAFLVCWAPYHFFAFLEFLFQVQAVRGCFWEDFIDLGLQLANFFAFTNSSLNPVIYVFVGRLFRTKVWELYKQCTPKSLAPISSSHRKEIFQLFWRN
Sequence of Estrogen receptor (Homo sapiens) (P03372 whole entry): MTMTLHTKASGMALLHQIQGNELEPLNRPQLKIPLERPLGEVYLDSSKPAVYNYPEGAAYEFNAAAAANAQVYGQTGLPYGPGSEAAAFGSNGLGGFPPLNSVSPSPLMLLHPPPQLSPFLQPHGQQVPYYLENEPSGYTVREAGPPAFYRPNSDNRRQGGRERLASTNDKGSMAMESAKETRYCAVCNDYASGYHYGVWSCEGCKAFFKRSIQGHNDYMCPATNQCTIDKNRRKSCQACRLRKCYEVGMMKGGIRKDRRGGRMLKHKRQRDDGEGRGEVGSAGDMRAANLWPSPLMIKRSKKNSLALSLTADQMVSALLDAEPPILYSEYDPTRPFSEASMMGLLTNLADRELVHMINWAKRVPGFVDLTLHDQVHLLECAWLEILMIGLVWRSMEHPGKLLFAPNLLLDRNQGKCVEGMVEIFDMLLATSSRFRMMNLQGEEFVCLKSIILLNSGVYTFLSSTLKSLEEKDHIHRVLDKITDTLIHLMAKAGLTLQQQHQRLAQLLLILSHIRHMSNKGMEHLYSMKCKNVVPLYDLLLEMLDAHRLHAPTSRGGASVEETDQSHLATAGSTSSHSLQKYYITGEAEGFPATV
Sequence of Somatostatin receptor type 5 (Homo sapiens) (P35346 whole entry): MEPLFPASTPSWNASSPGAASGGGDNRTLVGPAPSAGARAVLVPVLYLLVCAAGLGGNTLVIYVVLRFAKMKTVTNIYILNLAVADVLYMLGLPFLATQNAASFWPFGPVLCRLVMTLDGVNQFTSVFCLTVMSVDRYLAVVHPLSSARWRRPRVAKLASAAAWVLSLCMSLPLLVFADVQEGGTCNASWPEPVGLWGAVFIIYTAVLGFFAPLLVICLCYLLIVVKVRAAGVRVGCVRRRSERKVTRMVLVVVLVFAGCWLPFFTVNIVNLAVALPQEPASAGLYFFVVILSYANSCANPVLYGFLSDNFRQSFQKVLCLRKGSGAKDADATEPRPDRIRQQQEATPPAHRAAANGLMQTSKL
Sequence of Cannabinoid receptor 2 (Homo sapiens) (P34972 whole entry): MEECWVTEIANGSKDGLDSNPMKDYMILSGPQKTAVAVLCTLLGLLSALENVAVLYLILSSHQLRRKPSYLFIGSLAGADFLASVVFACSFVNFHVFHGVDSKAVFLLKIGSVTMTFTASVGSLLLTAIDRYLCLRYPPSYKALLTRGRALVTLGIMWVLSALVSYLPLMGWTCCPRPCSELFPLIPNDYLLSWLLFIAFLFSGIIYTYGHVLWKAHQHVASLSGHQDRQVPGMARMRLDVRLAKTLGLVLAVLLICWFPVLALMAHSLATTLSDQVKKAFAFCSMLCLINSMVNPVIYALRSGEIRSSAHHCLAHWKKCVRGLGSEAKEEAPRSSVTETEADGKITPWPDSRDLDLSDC
Sequence of B2 bradykinin receptor (Homo sapiens) (P30411 whole entry): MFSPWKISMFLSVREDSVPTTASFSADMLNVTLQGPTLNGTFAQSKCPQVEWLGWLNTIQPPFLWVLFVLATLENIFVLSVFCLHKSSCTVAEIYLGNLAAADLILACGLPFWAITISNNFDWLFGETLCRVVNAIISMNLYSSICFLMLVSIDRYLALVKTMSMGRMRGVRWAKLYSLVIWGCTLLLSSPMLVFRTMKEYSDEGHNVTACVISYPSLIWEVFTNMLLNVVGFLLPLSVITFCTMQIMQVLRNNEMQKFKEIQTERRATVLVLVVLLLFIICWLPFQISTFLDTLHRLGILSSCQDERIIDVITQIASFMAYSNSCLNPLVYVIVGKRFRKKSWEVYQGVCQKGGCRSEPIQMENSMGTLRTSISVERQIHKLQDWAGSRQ
Sequence of D(4) dopamine receptor (Homo sapiens) (P21917 whole entry): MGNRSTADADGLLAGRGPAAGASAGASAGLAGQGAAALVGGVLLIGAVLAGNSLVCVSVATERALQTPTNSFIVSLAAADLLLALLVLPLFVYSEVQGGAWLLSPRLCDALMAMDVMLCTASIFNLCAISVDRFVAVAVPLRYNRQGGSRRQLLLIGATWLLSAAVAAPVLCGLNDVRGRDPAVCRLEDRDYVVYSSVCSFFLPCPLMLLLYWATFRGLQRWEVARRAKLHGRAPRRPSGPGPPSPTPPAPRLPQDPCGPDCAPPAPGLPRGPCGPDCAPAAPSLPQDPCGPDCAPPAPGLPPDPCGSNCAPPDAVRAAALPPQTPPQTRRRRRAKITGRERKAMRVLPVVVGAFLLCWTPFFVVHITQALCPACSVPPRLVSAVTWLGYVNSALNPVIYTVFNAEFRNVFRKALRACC
Sequence of Endothelin-1 receptor (Homo sapiens) (P25101 whole entry): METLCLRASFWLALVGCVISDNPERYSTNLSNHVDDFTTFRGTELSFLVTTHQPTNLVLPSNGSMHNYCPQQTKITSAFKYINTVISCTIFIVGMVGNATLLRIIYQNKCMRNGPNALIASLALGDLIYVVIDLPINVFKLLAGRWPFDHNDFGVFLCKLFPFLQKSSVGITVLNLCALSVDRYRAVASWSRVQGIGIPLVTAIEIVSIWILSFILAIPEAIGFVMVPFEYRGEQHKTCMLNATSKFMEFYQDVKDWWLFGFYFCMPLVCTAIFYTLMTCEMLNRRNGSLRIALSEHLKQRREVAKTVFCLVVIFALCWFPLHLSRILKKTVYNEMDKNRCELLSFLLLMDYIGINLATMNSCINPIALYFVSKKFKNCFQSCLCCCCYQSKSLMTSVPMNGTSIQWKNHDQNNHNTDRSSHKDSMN
Sequence of Histamine H1 receptor (Homo sapiens) (P35367 whole entry): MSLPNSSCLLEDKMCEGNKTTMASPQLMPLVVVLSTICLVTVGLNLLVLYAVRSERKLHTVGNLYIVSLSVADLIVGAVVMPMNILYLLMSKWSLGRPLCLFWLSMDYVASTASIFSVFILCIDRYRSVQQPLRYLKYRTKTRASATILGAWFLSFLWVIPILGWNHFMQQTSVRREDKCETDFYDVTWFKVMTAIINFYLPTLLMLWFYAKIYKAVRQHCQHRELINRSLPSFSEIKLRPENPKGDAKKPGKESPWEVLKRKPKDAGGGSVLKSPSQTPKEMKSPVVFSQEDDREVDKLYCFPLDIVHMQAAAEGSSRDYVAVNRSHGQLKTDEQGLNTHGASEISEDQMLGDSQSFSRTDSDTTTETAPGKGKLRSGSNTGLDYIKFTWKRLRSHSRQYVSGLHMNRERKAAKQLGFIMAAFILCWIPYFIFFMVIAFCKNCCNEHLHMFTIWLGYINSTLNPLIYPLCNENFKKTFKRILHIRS
Sequence of Neuromedin-K receptor (Homo sapiens) (P29371 whole entry): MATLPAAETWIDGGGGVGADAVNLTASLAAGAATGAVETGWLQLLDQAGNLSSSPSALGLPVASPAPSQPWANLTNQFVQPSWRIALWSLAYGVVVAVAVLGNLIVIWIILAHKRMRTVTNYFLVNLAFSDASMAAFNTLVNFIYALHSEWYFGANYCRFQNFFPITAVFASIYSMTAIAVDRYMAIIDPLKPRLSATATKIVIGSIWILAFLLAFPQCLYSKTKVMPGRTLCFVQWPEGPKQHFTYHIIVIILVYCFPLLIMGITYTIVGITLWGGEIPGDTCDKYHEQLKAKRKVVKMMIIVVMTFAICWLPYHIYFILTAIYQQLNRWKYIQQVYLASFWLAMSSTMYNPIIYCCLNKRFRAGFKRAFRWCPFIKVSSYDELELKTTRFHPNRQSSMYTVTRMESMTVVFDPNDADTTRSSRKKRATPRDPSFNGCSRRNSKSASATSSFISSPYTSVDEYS
Sequence of Muscarinic acetylcholine receptor M1 (Homo sapiens) (P11229 whole entry): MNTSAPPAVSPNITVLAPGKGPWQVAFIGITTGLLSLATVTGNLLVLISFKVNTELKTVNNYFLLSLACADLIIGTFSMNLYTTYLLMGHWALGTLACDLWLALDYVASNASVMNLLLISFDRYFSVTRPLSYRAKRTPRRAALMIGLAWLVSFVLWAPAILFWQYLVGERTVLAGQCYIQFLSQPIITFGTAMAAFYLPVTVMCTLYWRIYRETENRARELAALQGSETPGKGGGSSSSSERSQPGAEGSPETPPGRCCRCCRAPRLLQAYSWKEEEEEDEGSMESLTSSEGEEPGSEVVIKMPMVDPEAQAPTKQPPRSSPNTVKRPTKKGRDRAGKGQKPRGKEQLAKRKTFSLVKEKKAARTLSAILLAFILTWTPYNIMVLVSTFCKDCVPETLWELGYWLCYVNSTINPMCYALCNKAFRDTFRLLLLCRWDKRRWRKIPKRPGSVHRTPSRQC

COc1ccc(CNC(=O)c2cc(-c3cc(Cl)cc(Cl)c3)cnc2-c2cccnc2)cc1OC
inhibition [1]: 2%
inhibition [2]: 10%
Activity [3]: Active
inhibition [4]: 0%
inhibition [5]: 39%
inhibition [6]: 23%
inhibition [7]: 1%
inhibition [8]: -1%
inhibition [9]: 39%
inhibition [10]: 3%
inhibition [11]: 69%
inhibition [12]: 20%
inhibition [13]: 10%
inhibition [14]: 9%
inhibition [15]: 5%
inhibition [16]: 14%
inhibition [17]: 21%
inhibition [18]: 3%
inhibition [19]: -10%
inhibition [20]: 6%
inhibition [21]: 13%
inhibition [22]: 3%
inhibition [23]: -2%
inhibition [24]: 22%
inhibition [25]: 4%
inhibition [26]: -3%
inhibition [27]: 3%
inhibition [28]: 17%
inhibition [29]: 25%
inhibition [30]: 26%
inhibition [31]: 20%
inhibition [32]: -8%
inhibition [33]: 32%
inhibition [34]: 8%
inhibition [35]: 0%
inhibition [36]: 10%
inhibition [37]: 3%
inhibition [38]: 26%
inhibition [39]: 0%
inhibition [40]: 36%
